Results on 11 molecules are retold here after ChEMBL document CHEMBL1122140, “Derivatives of the potent angiotensin converting enzyme inhibitor 5(S)-benzamido-4-oxo-6-phenylhexanoyl-L-proline: effect of changes at positions 2 and 5 of the hexanoic acid portion” (J Med Chem, 1982).

Assay [1] relates to Rattus norvegicus. Put plainly: Inhibition of blood pressure increase produced by iv injection of angiotensin I in conscious normotensive rats at a dose of 3 mg/kg. Format: functional.
The subject of assay [2] is Rattus norvegicus. Briefly: Change in mean aortic blood pressure expressed in hours after an oral administration of 3 mg/kg in conscious renal hypertensive rats.
The test system of assay [3] is Rattus norvegicus. Put plainly: Base line of mean aortic blood pressure in the conscious Renal hypertensive rat was determined after oral administration of 30 mg/kg. Type of assay: functional, Artery.
Assay [4] relates to Rattus norvegicus. Briefly: Maximum effect on blood pressure in the conscious Renal hypertensive rat after oral administration of 30 mg/kg. Type of assay: functional. The method, boiled down: (§1)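 Male CD albino rats were clipped at four weeks old, and hypertension developed over 3–4 weeks. Rats weighed 280–320 g at cannulation and had chronic aortic cannulae implanted 2–4 days before testing. Only rats with mean aortic pressure above 160 mmHg were used. Dosing was oral in 4% gum acacia (2 mL/kg). One-minute running averages were recorded every 30 min and reported as mean ± SEM, two-tailed p < 0.05.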

Assay [5] relates to Rattus norvegicus. Put plainly: Angiotensin I(AI) response to return to 70% of the pretreatment control response was determined at a dose of 3 mg/kg. Format: functional.
Assay [6] relates to Rattus norvegicus. Put plainly: Base line of mean aortic blood pressure in the conscious Renal hypertensive rat was determined after oral administration of 3 mg/kg. Particulars: Artery. Type of assay: functional. The method, boiled down:
as §1

The subject of assay [7] is Rattus norvegicus. Put plainly: Angiotensin I(AI) response to return to 70% of the pretreatment control response was determined at a dose of 3 mg/kg, iv. Format: functional.
Assay [8] deals with Rattus norvegicus. Put plainly: Change in mean aortic blood pressure expressed in hours after an oral administration of 30 mg/kg in conscious renal hypertensive rats.
In assay [9] the test system is Rattus norvegicus. Put plainly: Inhibition of blood pressure increase produced by iv injection of angiotensin I in conscious normotensive rats at a dose of 30 mg/kg. Type of assay: functional.
For assay [10], the system named is Rattus norvegicus. Put plainly: Angiotensin I(AI) response to return to 70% of the pretreatment control response was determined at a dose of 30 mg/kg, po. Format: functional.
The subject of assay [11] is Rattus norvegicus. Briefly: Change in mean aortic blood pressure expressed in hours after an oral administration of 30 mg/kg in conscious renal hypertensive rats. The source holds these as a separate data set.
The target in assay [12] is Angiotensin-converting enzyme (Cavia porcellus). Briefly: Inhibition of guinea pig serum Angiotensin I converting enzyme.
Assay [13] relates to Rattus norvegicus. Put plainly: Change in mean aortic blood pressure expressed in hours after an oral administration of 3 mg/kg in conscious normotensive rats. Format: functional, Artery.

Each structure is given as a SMILES string.

As a reminder, the inhibition in vivo is how much of the control response was suppressed. Lower therefore signals a response near the control.

In the case of `C[C@H](CC(=O)[C@H](Cc1ccccc1)NC(=O)c1ccccc1)C(=O)N1CCC[C@H]1C(=O)O`, 3 mg/kg produced 100% inhibition in vivo in the assay with Rattus norvegicus [1]. The Change was -40 mmHg with Rattus norvegicus [2] and -38 mmHg in the assay with Rattus norvegicus [8]. Further, the Mean aortic blood pressure amounted to 197 mmHg in the assay with Rattus norvegicus [3] and 159 mmHg in the assay on Rattus norvegicus [4]. Also, the AI recovery time came to 73 min with Rattus norvegicus [5], 73 min in the assay with Rattus norvegicus [7] and 143 min in the assay on Rattus norvegicus [10]. In the assay on Rattus norvegicus [6], this molecule yielded a Mean aortic blood pressure at 3 mg/kg of 209 mmHg. In addition, the inhibition in vivo at 30 mg/kg with Rattus norvegicus [9] came out at 100%.

As to `CCCCOC(=O)NC(Cc1ccccc1)C(=O)CCC(=O)N1CCCC1C(=O)O` (stereo not given), the “Mean aortic blood pressure” value in the assay with Rattus norvegicus [3] is 175 mmHg; in the assay with Rattus norvegicus [4], 160 mmHg. Besides, the Change in the assay on Rattus norvegicus [11] is -15 mmHg. The I50 in assay [12] was determined as 210 nM.

Regarding `CCCCCCCCCC(=O)N[C@@H](Cc1ccccc1)C(=O)CCC(=O)N1CCCC1C(=O)O` (stereo not given in full), the Change in the assay with Rattus norvegicus [13] is -21 mmHg. Further, the “Mean aortic blood pressure” value in the assay with Rattus norvegicus [3] is on record as 197 mmHg; in the assay on Rattus norvegicus [4], 176 mmHg. In [12], this molecule registered an I50 of 6500 nM.

On to `CCCCOC(=O)NC(Cc1ccccc1)C(=O)CC(C)C(=O)N1CCCC1C(=O)O` (stereo not given), for which the entries for the “Mean aortic blood pressure” value in the assay with Rattus norvegicus [3] and in the assay on Rattus norvegicus [4] were 188 mmHg and 176 mmHg, respectively. For the same molecule, the Change in the assay with Rattus norvegicus [11] was -12 mmHg. In [12], this molecule gave an I50 of 29 nM.

Consider `C[C@H](CC(=O)[C@@H](Cc1ccccc1)NC(=O)c1ccccc1)C(=O)N1CCC[C@H]1C(=O)O`, for which, in the assay on Rattus norvegicus [13], the Change was -22 mmHg. In addition, the “Mean aortic blood pressure” value in the assay with Rattus norvegicus [3] is on record as 188 mmHg; in the assay with Rattus norvegicus [4] it was 166 mmHg.

Take `CCCCCCCC(=O)N[C@@H](Cc1ccccc1)C(=O)CCC(=O)N1CCCC1C(=O)O` (stereo not given in full): the entries for the “Mean aortic blood pressure” value in the assay on Rattus norvegicus [3] and in the assay on Rattus norvegicus [4] were 182 mmHg and 167 mmHg, respectively. In the assay with Rattus norvegicus [11], the Change is -15 mmHg. In assay [12], the I50 is 650 nM.

With `O=C(N[C@@H](Cc1ccccc1)C(=O)CCC(=O)N1CCC[C@H]1C(=O)O)c1ccccc1`, in the assay on Rattus norvegicus [1], the inhibition in vivo at 3 mg/kg worked out at 57%. In addition, the “Mean aortic blood pressure” value with Rattus norvegicus [3] is recorded as 190 mmHg. In the assay on Rattus norvegicus [11], the Change is -12 mmHg. Also, the inhibition in vivo at 30 mg/kg in the assay on Rattus norvegicus [9] came to 48%.

Take `CCCCCC(=O)N[C@@H](Cc1ccccc1)C(=O)CCC(=O)N1CCCC1C(=O)O` (stereo not given in full): in the assay on Rattus norvegicus [13], the Change is -2 mmHg. The figures for the “Mean aortic blood pressure” value with Rattus norvegicus [3] and in the assay on Rattus norvegicus [4] were 193 mmHg and 191 mmHg, respectively. The molecule also yielded an I50 in assay [12] of 47 nM.

In turn, `C[C@H](CS)C(=O)N1CCC[C@H]1C(=O)O` [CAPTOPRIL] came in with an inhibition in vivo at 3 mg/kg with Rattus norvegicus [1] of 95%. The “Mean aortic blood pressure” value with Rattus norvegicus [4] worked out at 99 mmHg. Further, 30 mg/kg produced 69% inhibition in vivo in the assay on Rattus norvegicus [9].

In the assay on Rattus norvegicus [1], `C[C@@H](CC(=O)[C@H](Cc1ccccc1)NC(=O)c1ccccc1)C(=O)N1CCC[C@H]1C(=O)O` displayed an inhibition in vivo at 3 mg/kg of 74%. The “Mean aortic blood pressure” value in the assay with Rattus norvegicus [3] worked out at 189 mmHg; in the assay with Rattus norvegicus [4] it was 173 mmHg. Besides, in the assay with Rattus norvegicus [11], the Change is -16 mmHg. For the same molecule, the AI recovery time is 71 min with Rattus norvegicus [7] and >180 min with Rattus norvegicus [10]. In the assay with Rattus norvegicus [9], this molecule gave an inhibition in vivo at 30 mg/kg of 71%.

As to `C[C@@H](CC(=O)[C@@H](Cc1ccccc1)NC(=O)c1ccccc1)C(=O)N1CCC[C@H]1C(=O)O`, the “Mean aortic blood pressure” value with Rattus norvegicus [3] is 183 mmHg; in the assay with Rattus norvegicus [4], 163 mmHg. Further, the Change in the assay on Rattus norvegicus [11] is -20 mmHg.
